# Measurements taken from ChEMBL document CHEMBL4602689, “Absolute Configuration and Antibiotic Activity of Piceamycin” (J Nat Prod, 2020).
# Calls of active or inactive are those of the source. No cut-off for these calls is given here.
# Columns and labels:
# Bacillus thuringiensis = assay: Antibacterial activity against Bacillus thuringiensis KACC 10168 assessed as reduction in microbial growth after 24 hrs by two-fold serial dilution method; type: functional; conditions: KACC 10168, 24 h
# In short: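 Bacteria grown overnight in tryptic soy broth at 28 °C, centrifuged and washed twice in sterile water. Compounds in DMSO were serially diluted 2-fold in TSB from 128 to 0.015 μg/mL. Final inoculum was 5 × 10⁴ cfu/mL, incubated 24 h at 28 °C. MIC taken as the lowest concentration inhibiting growth. Controls were ampicillin, tetracycline, streptomycin and DMSO.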
# Klebsiella pneumoniae = assay: Antibacterial activity against Klebsiella pneumoniae ATCC 10031 assessed as reduction in microbial growth after 24 hrs by two-fold serial dilution method; type: functional; conditions: ATCC 10031, 24 h
# In short: (§1)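 Strains grown overnight in Mueller–Hinton broth at 37 °C, centrifuged and washed twice in sterile water. DMSO stocks were 2-fold serially diluted in MHB (128 to 0.015 μg/mL). Final inoculum was 5 × 10⁴ cfu/mL, incubated 24 h at 37 °C. MIC is the lowest concentration inhibiting growth. Controls were ampicillin, tetracycline, streptomycin and DMSO.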
# SK-HEP1 = assay: Antiproliferative activity against human SKHEP1 cells assessed as reduction in cell viability by sulforhodamine B assay; type: functional, cell-based
# In short: (§2)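 Cells kept in DMEM with 10% heat-inactivated FBS plus penicillin, streptomycin and amphotericin B, at 37 °C and 5% CO₂. SRB assay: cells seeded in 96-well plates and treated for the indicated times, with 30-min zero-day controls. Fixed, stained with 0.4% SRB in 1% acetic acid, solubilized in 10 mM Tris pH 10.0, absorbance at 515 nm. IC50 by nonlinear regression.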
# MDA-MB-231 = assay: Antiproliferative activity against human MDA-MB-231 cells assessed as reduction in cell viability by sulforhodamine B assay; type: functional, cell-based; in short: as §2
# A549 = assay: Antiproliferative activity against human A549 cells assessed as reduction in cell viability by sulforhodamine B assay; type: functional, cell-based
# In short: (§3)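 Cells kept in RPMI 1640 with 10% heat-inactivated FBS plus penicillin, streptomycin and amphotericin B, at 37 °C and 5% CO₂. Cells seeded in 96-well plates and treated for the indicated times; zero-day controls read after 30 min. Fixed, stained with 0.4% SRB in 1% acetic acid, dye dissolved in 10 mM Tris pH 10.0, A515 read. IC50 by nonlinear regression.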
# SNU-638 = assay: Antiproliferative activity against human SNU638 cells assessed as reduction in cell viability by sulforhodamine B assay; type: functional, cell-based; in short: as §3
# Enterococcus faecalis = assay: Antibacterial activity against Enterococcus faecalis ATCC 19433 assessed as reduction in microbial growth after 24 hrs by two-fold serial dilution method; type: functional; conditions: ATCC 19433, 24 h; in short: as §1
# Proteus hauseri = assay: Antibacterial activity against Proteus hauseri NBRC 3851 assessed as reduction in microbial growth after 24 hrs by two-fold serial dilution method; type: functional; conditions: NBRC 3851, 24 h; in short: as §1
# HCT-116 = assay: Antiproliferative activity against human HCT116 cells assessed as reduction in cell viability by sulforhodamine B assay; type: functional, cell-based; in short: as §3
# Enterococcus faecium = assay: Antibacterial activity against Enterococcus faecium ATCC 19434 assessed as reduction in microbial growth after 24 hrs by two-fold serial dilution method; type: functional; conditions: ATCC 19434, 24 h; in short: as §1
# Escherichia coli = assay: Antibacterial activity against Escherichia coli ATCC 25922 assessed as reduction in microbial growth after 24 hrs by two-fold serial dilution method; type: functional; conditions: ATCC 25922, 24 h; in short: as §1
# Staphylococcus aureus = assay: Antibacterial activity against Staphylococcus aureus ATCC 25923 assessed as reduction in microbial growth after 24 hrs by two-fold serial dilution method; type: functional; conditions: ATCC 25923, 24 h; in short: as §1
# Salmonella enterica = assay: Antibacterial activity against Salmonella enterica ATCC 14028 assessed as reduction in microbial growth after 24 hrs by two-fold serial dilution method; type: functional; conditions: ATCC 14028, 24 h; in short: as §1
# K562 = assay: Antiproliferative activity against human K562 cells assessed as reduction in cell viability by sulforhodamine B assay; type: functional, cell-based; in short: as §3
# Candida albicans = assay: Growth inhibition of Candida albicans ATCC 10231; type: functional, organism-based
# Aspergillus fumigatus = assay: Growth inhibition of Aspergillus fumigatus HIC 6094; type: functional, organism-based
# Trichophyton rubrum = assay: Growth inhibition of Trichophyton rubrum NBRC 9185; type: functional, organism-based
# [1] = tested on: Trichophyton mentagrophytes; assay: Growth inhibition of Trichophyton mentagrophytes IFM 40996; type: functional, organism-based
Compound,MIC (Bacillus thuringiensis),MIC (Klebsiella pneumoniae),IC50 (SK-HEP1),IC50 (MDA-MB-231),IC50 (A549),IC50 (SNU-638),MIC (Enterococcus faecalis),MIC (Proteus hauseri),IC50 (HCT-116),MIC (Enterococcus faecium),MIC (Escherichia coli),MIC (Staphylococcus aureus),MIC (Salmonella enterica),IC50 (K562),growth inhibition (GI) (Candida albicans),growth inhibition (GI) (Aspergillus fumigatus),growth inhibition (GI) (Trichophyton rubrum),growth inhibition (GI) [1]
CN[C@@H]1[C@H](O[C@H]2[C@H](O[C@H]3[C@H](O)[C@@H](O)[C@H](N=C(N)N)[C@@H](O)[C@@H]3N=C(N)N)O[C@@H](C)[C@]2(O)C=O)O[C@@H](CO)[C@H](O)[C@H]1O [STREPTOMYCIN],130 µg/mL,–,–,–,–,–,–,–,–,–,–,–,–,–,–,–,–,–
CN(C)[C@@H]1C(O)=C(C(N)=O)C(=O)[C@@]2(O)C(O)=C3C(=O)c4c(O)cccc4[C@@](C)(O)[C@H]3C[C@@H]12 [TETRACYCLINE],–,0.44 µg/mL,–,–,–,–,–,–,–,–,–,–,–,–,–,–,–,–
CC1=C/C[C@@H](O)CC(=O)/C=C/C=C/C=C\C=C\C=C/[C@@H](C)CNC(=O)\C=C/C=C\C=C\1,380 µg/mL,> 130 µg/mL,1870 nM,1000 nM,780 nM,850 nM,> 130 µg/mL,130 µg/mL,1010 nM,130 µg/mL,> 130 µg/mL,> 130 µg/mL,130 µg/mL,960 nM,–,–,–,–
CC1(C)S[C@@H]2[C@H](NC(=O)[C@H](N)c3ccccc3)C(=O)N2[C@H]1C(=O)O [AMPICILLIN],–,> 130 µg/mL,–,–,–,–,0.5 µg/mL,0.03 µg/mL,–,1 µg/mL,16 µg/mL,0.17 µg/mL,0.25 µg/mL,–,–,–,–,–
CC1=C\C[C@@H](O)CC(=O)/C=C/C=C/C=C\C=C\C=C/[C@@H](C)CNC(=O)\C=C/C=C/C=C/1,–,–,–,–,–,–,–,–,–,–,–,–,–,–,inactive,inactive,inactive,inactive
COc1cc([C@@H]2c3cc4c(cc3[C@@H](O[C@@H]3O[C@@H]5CO[C@@H](C)O[C@H]5[C@H](O)[C@H]3O)[C@H]3COC(=O)[C@H]23)OCO4)cc(OC)c1O [ETOPOSIDE],–,–,380 nM,3320 nM,600 nM,520 nM,–,–,1360 nM,–,–,–,–,980 nM,–,–,–,–
C[C@@H]1\C=C/C=C/C=C\C=C\C=C\C(=O)C2=C(O)C(=O)C[C@@]2(C)/C=C/C=C\C=C/C(=O)NC1,3.2 µg/mL,> 130 µg/mL,320 nM,660 nM,280 nM,380 nM,32 µg/mL,0.025 µg/mL,220 nM,5.3 µg/mL,> 130 µg/mL,0.025 µg/mL,0.083 µg/mL,740 nM,inactive,inactive,inactive,inactive
